Experimental findings from the RNAGym collection of RNA variant scans (doi:10.1126/science.aae0568) are described below.

The chains are these.
B1: tRNA (parent)
chain: GUUCCGUUGGCGUAAUGGUAACGCGUCUCCCUCCUAAGGAGAAGACUGCGGGUUCGAGUCCCGUACGGAACG

Fewer inactive variants are shown than the library holds. Some results are limits rather than exact numbers.

This series covers variants of B1. Put plainly: yeast fitness relative to wild type (ratio to wild type); higher = fitter; tRNA-Arg(CCU), competitive growth, 37 C, YPD. Put shortly:
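Gene amplicons from the start population and from each of six end populations were read by 100-nucleotide paired-end sequencing. Those end populations came from pooled Saccharomyces cerevisiae strains carrying tRNA-Arg(CCU) gene variants at the native locus, competed in YPD at 37°C for 24 hours. Fitness relative to wild type was worked out from changes in genotype frequencies. Genotypes needed ≥ 100 starting reads, and estimates < 0.5 were set to 0.5.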
As for A20G U64G G68A A70C, the yeast fitness was not above 0.5.

Turning to A20G G56C G68C, the yeast fitness turned out to be 0.6.

As to A20G U54G A57U, the yeast fitness is not above 0.5.

Consider A20G C24G G52C, for which the yeast fitness was not above 0.5.

For A20U G23C U35G, the yeast fitness came to 0.643.

A20G A21G C24U U59C C62A: the yeast fitness is not above 0.5.

In the case of A21C C66A, the yeast fitness was determined as 0.527.

Turning to A21C A36U G48A, the yeast fitness was not above 0.5.

As to A21G C29U A36U A43U C62A, the yeast fitness turned out to be 0.559.

Regarding A21G C27U C30G U32G C46G G48A C60A, the yeast fitness was found to be 0.561.

Take A21C C22G A69C: the yeast fitness is not above 0.5.

As to A21C U28A G68A, the yeast fitness was not above 0.5.

Consider A20G C24G C66U, for which the yeast fitness was determined as 0.527.

For A21C A42U A45U, the yeast fitness amounted to 0.646.

Consider A20U A36G A43U, for which the yeast fitness worked out at 0.601.

Turning to A20C C46A C49G G63A, the yeast fitness is not above 0.5.

For the variant A20C U28A, the yeast fitness amounted to 0.672.

Consider A20G C24A A70U, for which the yeast fitness was determined as 0.546.

In the case of A20C U32A C34G A57C C66U, the yeast fitness is not above 0.5.

For the variant A20G C22U G50C G63C G67C, the yeast fitness was not above 0.5.

In the case of A20U C29U C49G C55A C66U, the yeast fitness was not above 0.5.

With A21G C33U C49A, the yeast fitness was 0.502.

As for A20C C49U U59C, the yeast fitness was found to be 0.588.

For A20U C29A C30A U53G C62G, the yeast fitness was not above 0.5.

Turning to A20U U26C C33A C62A A69U, the yeast fitness was not above 0.5.

On to A21C G67A, for which the yeast fitness is 0.8.

For the variant A20G A42C A70G, the yeast fitness was 0.629.

On to A20U A21C C27A A45G, for which the yeast fitness was not above 0.5.

For A21C C34U U64A, the yeast fitness is not above 0.5.

For A20G G23A A65G, the yeast fitness is 0.574.

Regarding A21C C29G, the yeast fitness came to 0.622.

As for A21C C30G A65G, the yeast fitness was not above 0.5.

As for A20U C22U, the yeast fitness was 0.716.

For the variant A21C A45U G48C C62U, the yeast fitness was not above 0.5.

For A20U A70G, the yeast fitness was determined as 0.918.

For the variant A21C C33U C61A A70C, the yeast fitness is 0.578.

Regarding A21G C31A, the yeast fitness is 0.962.

As to A20U A40U G44C U53G, the yeast fitness was not above 0.5.

With A20U G23A G63A A70U, the yeast fitness was not above 0.5.

For the variant A21G A40G C55A, the yeast fitness turned out to be 0.535.

A21G C27G C33G: the yeast fitness is not above 0.5.

Consider A21G A45C U59C A69G, for which the yeast fitness worked out at 0.539.

As to A21C A40U C55G C66G, the yeast fitness was not above 0.5.

As for A20U A40G, the yeast fitness was determined as 0.903.

Take A21C U35C: the yeast fitness came to 0.856.

For the variant A21G A45C C62U G68C A69G, the yeast fitness was not above 0.5.

As to A20G G25A C34A A36G G50C, the yeast fitness was not above 0.5.

A20U A42U A45G: the yeast fitness turned out to be 0.532.

In the case of A20G C29G G68A, the yeast fitness is not above 0.5.

As for A20C G56A A65G C66U, the yeast fitness came out at 0.562.

Take A20U C29U C49G C55A G68C: the yeast fitness is not above 0.5.

Regarding A20C G39C C49U, the yeast fitness is not above 0.5.

For the variant A20U C24U, the yeast fitness is 0.841.

Regarding A20C U28A C62U G67A, the yeast fitness is not above 0.5.

On to A21C C27U A57G C62U, for which the yeast fitness came to 0.507.

As for A20C C61U, the yeast fitness is 0.806.

In the case of A20U G68A, the yeast fitness stood at 0.843.

With A20U G68C, the yeast fitness was 0.86.

In the case of A21G A43U C49U U53C C61G, the yeast fitness was not above 0.5.

Regarding A20U C24U A42U C46A C55U C61G, the yeast fitness came out at 0.518.

Consider A20U C61U, for which the yeast fitness amounted to 0.836.

Consider A21C C34G G48C, for which the yeast fitness is not above 0.5.

A20G C29A A40U C62G: the yeast fitness is not above 0.5.

With A21C C22G G38C C49U A57C, the yeast fitness is not above 0.5.

For A21G A37G C60G, the yeast fitness was not above 0.5.

In the case of A20U A43G G51A A69C, the yeast fitness was not above 0.5.

As to A21C G63C, the yeast fitness amounted to 0.779.

As for A20C C34G A69U, the yeast fitness is 0.549.

As for A21C A42G, the yeast fitness was 0.751.

On to A20G G23C C31U A57U C66U, for which the yeast fitness is not above 0.5.

Regarding A21G A37C A57C G58A, the yeast fitness is not above 0.5.

As to A20G A45U G63C, the yeast fitness was 0.539.

For the variant A21C C27G C29A A65C, the yeast fitness was not above 0.5.

On to A20U C30U U35G A36U, for which the yeast fitness was not above 0.5.

Consider A20G G25A C31G C62A, for which the yeast fitness is not above 0.5.

For A20U A36G G48C G67C, the yeast fitness was not above 0.5.

For A21C U26G, the yeast fitness came out at 0.642.

A21C G25C U26G U59A G63C G68U: the yeast fitness was not above 0.5.

On to A20U A21U C34G G63C, for which the yeast fitness was not above 0.5.

For the variant A21C A57U C66U, the yeast fitness is not above 0.5.

In the case of A20G C31A C34G A45U, the yeast fitness is not above 0.5.

For the variant A20G C22G U54A, the yeast fitness was not above 0.5.

A20U A37U G41C C46G: the yeast fitness was not above 0.5.

As for A20G C22G C30U U54C, the yeast fitness was not above 0.5.

As for A20C U32A C34G A37U, the yeast fitness is not above 0.5.

Turning to A21C G25C, the yeast fitness came out at 0.896.

As for A20G C60U C62U, the yeast fitness is not above 0.5.

For A20G C55U, the yeast fitness amounted to 0.82.

A20U C33A: the yeast fitness came out at 0.653.

For A20U C33U, the yeast fitness was 0.675.

As to A21G C30A U32G G67A A69C, the yeast fitness was not above 0.5.

Regarding A20C G25C A40U, the yeast fitness came out at 0.605.

Turning to A20U U35C, the yeast fitness was found to be 0.949.

Consider A20C U35C G51C A57G C60G A70U, for which the yeast fitness was not above 0.5.

For the variant A20U A37G, the yeast fitness worked out at 0.892.

With A20G G67A A69C, the yeast fitness turned out to be 0.563.

In the case of A21G C22A G50C, the yeast fitness was not above 0.5.

For A20U U47C, the yeast fitness came to 0.935.

Consider A20G A43U, for which the yeast fitness stood at 1.03.

As for A20U C33A C66A, the yeast fitness is not above 0.5.

As for A20G A40C, the yeast fitness was found to be 0.803.

A20G A40U: the yeast fitness was 0.92.

A20U C55G G58C: the yeast fitness was not above 0.5.

Turning to A20G C30U C46A G63U, the yeast fitness is not above 0.5.

For the variant A20G G50C G63C G67C, the yeast fitness is not above 0.5.

Consider A20U A36G G68A, for which the yeast fitness was determined as 0.574.

In the case of A20G A57G C62U A69G, the yeast fitness came to 0.772.

For A20C G25C G38C A43G, the yeast fitness is not above 0.5.

Turning to A20G A57C C62G C66G, the yeast fitness is not above 0.5.

Regarding A21G C29U, the yeast fitness is 0.944.

Turning to A20G C34U A40U A42U, the yeast fitness is not above 0.5.

For A21G C31G C66A, the yeast fitness is 0.505.

With A20C G44A G56A, the yeast fitness stood at 0.544.

On to A20G G41C A70U, for which the yeast fitness turned out to be 0.622.

Turning to A20G U54C A70C, the yeast fitness turned out to be 0.578.

In the case of A20G G58C, the yeast fitness is 1.

Take A20C C55G: the yeast fitness worked out at 0.59.

Turning to A21C U32C A40G G68A, the yeast fitness is not above 0.5.

As to A20G C29G G63C, the yeast fitness was not above 0.5.

Take A21C C24U U32A C62G: the yeast fitness was 0.539.

With A21C C34U A36U G38C C49U, the yeast fitness was not above 0.5.

Turning to A20U A21C G67A, the yeast fitness was not above 0.5.

In the case of A21G C30U U53A A57U A65U, the yeast fitness is not above 0.5.

For A20G G48C, the yeast fitness was 1.

Turning to A21C U64A, the yeast fitness is 0.799.

As for A20U C22G A45C U59C, the yeast fitness is 0.651.

With A20U C46A, the yeast fitness was determined as 0.858.

Regarding A20U U47G G52C, the yeast fitness was not above 0.5.

Regarding A20C C60U A69U, the yeast fitness came to 0.617.

Turning to A20C G39C G41A, the yeast fitness was 0.652.

On to A21G A36G G38C G50A, for which the yeast fitness was not above 0.5.

As to A20U G39A A45C A57C G68C, the yeast fitness was not above 0.5.

Turning to A21C C34U, the yeast fitness worked out at 0.536.

Take A20G C29A C49U G63A: the yeast fitness was not above 0.5.

For the variant A20G C22G C27G C30U C31G G51C, the yeast fitness is not above 0.5.

Take A21C G39A A65C: the yeast fitness was not above 0.5.

Regarding A20U G25C A65U A69C, the yeast fitness stood at 0.587.

A20G C24U: the yeast fitness came to 0.9.

With A20C C31G G48A G50C C60G, the yeast fitness stood at 0.722.

With A21C U53G, the yeast fitness turned out to be 0.567.

A20C C33U A37G C49G A57G: the yeast fitness was not above 0.5.

Take A21G A42U G67A: the yeast fitness stood at 0.54.

In the case of A20G A37C A40G C49U, the yeast fitness is not above 0.5.

For the variant A20G C22G G38A, the yeast fitness was 0.539.

For A21C U32C C60G, the yeast fitness was not above 0.5.

Consider A21G A70G, for which the yeast fitness is 0.992.

For the variant A20G C24G U32C G51A, the yeast fitness was not above 0.5.

For the variant A20U A36G G38A A40U A42G, the yeast fitness was not above 0.5.

As for A21G C27A, the yeast fitness is 0.757.

Turning to A21G C27G, the yeast fitness stood at 0.562.

On to A21G C27U, for which the yeast fitness was determined as 1.03.

Consider A21C G25C U26G G50U G56A U59A A70C, for which the yeast fitness was 0.541.

For the variant A20C C30G, the yeast fitness came out at 0.612.

Consider A20U G44C A45G, for which the yeast fitness is 0.596.

Regarding A20U A21G C61U, the yeast fitness is not above 0.5.

In the case of A20U C29U A42G C49G C55A, the yeast fitness is not above 0.5.

Consider A21G C33G C34G, for which the yeast fitness worked out at 0.547.

A20G C22U G51C: the yeast fitness was not above 0.5.

As for A20C C31A G48A U59C, the yeast fitness is not above 0.5.

A20C C33A G41C C49G: the yeast fitness was found to be 0.519.

Take A20G A40C A42U A43C: the yeast fitness was not above 0.5.

Take A20G C24A C49U C66U A70C: the yeast fitness is not above 0.5.

As to A20C G52C, the yeast fitness is 0.583.

Turning to A21C A40C, the yeast fitness is 0.734.

In the case of A20U A21U, the yeast fitness amounted to 0.61.

Regarding A21C C27A, the yeast fitness worked out at 0.545.

As for A21G C22A G63C G67A, the yeast fitness is not above 0.5.
